Test results as given in paper PMC9134932 (CNS Oncology, 2022).
Several values for one entry are separate records, joined by “and”; a condition that tells them apart may be missing. Equal values may be shown once. Read-outs that look alike come from different tables or passages of the source. Marks after values point to notes of the source that are not given here.

Legend:
[1] = tested on: patients with recurrent malignant glioma; test: Phase I dose escalation; format: in vivo, human
Summary of the method: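 Dose assignment used accelerated titration, then 3 + 3. Planned levels were 1, 2, 4, 8 and 16 mg/kg, given BID on Mon/Wed/Fri for 2 weeks per 28-day cycle, as an oral suspension. Toxicity was assessed at baseline and before each cycle, graded by CTCAE v4.0. Dose was held for grade II toxicity and cut by 30% or one level for grade III. DSMB approval was required before each cohort change.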

[2] = i.v. 40 mg/kg, no reference given, cited from earlier work
[3] = tested on: p-STAT3 (Y705) in PBMCs; test: Intracellular p-STAT3 staining of patient PBMCs by flow cytometry; format: in vivo, human
Summary of the method: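 Blood was processed at once because the p-STAT3 signal decays ex vivo. Ficoll-isolated PBMCs (6 × 10^6 in PBS) were fixed in 2% paraformaldehyde (final) for 10 min at 37°C, then permeabilised in ice-cold 90% methanol for 30 min. Staining was PE-anti-p-STAT3 (Y705) for 1 h at RT, in duplicate wells, with duplicate isotype-control wells and one unstained well. Duplicate specimens were run in parallel. Read-out was % p-STAT3+ PBMCs by flow cytometry versus baseline (0 h); paired t-test.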

[4] = tested on: glioma cancer cells; conditions: read-out: direct IC50 of glioma cancer cells; cited from earlier work
[5] = tested on: recurrent glioblastoma (GBM); test: Clinical outcome: PFS, OS, MRI response; format: in vivo, human
Summary of the method: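 Oral dosing as weight-based powder reconstituted into a liquid suspension just before intake, BID on Mon/Wed/Fri for 2 weeks of each 28-day cycle, for up to 12 cycles or until progression. MRI at baseline, then about every 2–3 months, scored by iRANO on FLAIR and post-contrast T1WI. Intention-to-treat population. Kaplan–Meier estimates of PFS and OS, with OS counted from initial diagnosis.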

[6] = tested on: genetically engineered murine models of gliomas; conditions: p < 0.01; cited from earlier work
[7] = tested on: PBMCs; test: Immune monitoring of patient PBMCs; format: in vivo, human; conditions: for Th1 to Th2 ratio: % CD3+ CD4+ IFN-γ+ divided by % CD3+ CD4+ IL-4+ T cells; for Cytotoxic CD8 to Treg ratio: % CD3+ CD8+ IFN-γ+ divided by % CD3+ CD4+ CD25+ Foxp3+ cells
Summary of the method: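 PBMCs were taken at C1D1 0 and 4 h, C1D2 0 h, and C1D8 0 and 4 h, then isolated from heparinised blood on Ficoll 1077. Cells were held 4–5 h at 37°C in T cell medium with protein transport inhibitor, Fc-blocked 15 min on ice, and given fixable viability dye 30 min at 4°C. Surface staining, fix/perm and intracellular staining followed, then flow cytometry. Th1:Th2 = %CD3+CD4+IFN-γ+ / %CD3+CD4+IL-4+. CD8:Treg = %CD3+CD8+IFN-γ+ / %CD3+CD4+CD25+FoxP3+.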

[8] = tested on: GL261 glioma model; conditions: cited from earlier work
[9] = tested on: immune modulatory effects; conditions: cited from earlier work
[10] = three weeks after the last administration; range: 0.52-4.0; no reference given; cited from earlier work
[11] = no reference given, cited from earlier work
[12] = PK of WP1066 in human plasma; format: in vivo; conditions: 1-8 mg/kg oral
[13] = tested on: established intracerebral melanoma; conditions: versus 0% of vehicle control mice (p = 0.0076); cited from earlier work
[14] = count in enrolled patient population (n = 8), all dose levels
[15] = sum over all toxicities, enrolled patient population (n = 8)
[16] = 1 mg/kg, C1D1 0 h (baseline before first dose)
[17] = 2 mg/kg, C1D1 0 h (baseline before first dose)
[18] = 4 mg/kg, C1D1 0 h (baseline before first dose)
[19] = 8 mg/kg, C1D1 0 h (baseline before first dose)

Compound: C[C@H](NC(=O)/C(C#N)=C/c1cccc(Br)n1)c1ccccc1 [WP1066]
- hematological events such as thrombocytopenia or lymphopenia ([1]; 8 patients, 1-8 mg/kg): no significant hematological events
- treatment-related deaths ([1]; 8 patients, 1-8 mg/kg): No treatment-related deaths occurred
- patients with the most common adverse event, grade 1 nausea and diarrhea ([1]; 8 patients, all dose levels): 50%
- Alanine aminotransferase increased, Grade 1 [1, 14]: 1
- Alanine aminotransferase increased, Grade 2 [1, 14]: 1
- Cardiac disorders, other-sinus rhythm probable left atrial enlargement, Grade 1 [1, 14]: 1
- Cholesterol high, Grade 1 [1, 14]: 1
- Creatinine increase, Grade 1 [1, 14]: 1
- Diarrhea, Grade 1 [1, 14]: 4
- Diarrhea, Grade 2 [1, 14]: 1
- Gastrointestinal disturbance, Grade 1 [1, 14]: 1
- Heartburn, Grade 1 [1, 14]: 1
- Lymphocyte count decrease, Grade 1 [1, 14]: 1
- Lymphocyte count decrease, Grade 2 [1, 14]: 3
- Lymphocyte count decrease, Grade 3 [1, 14]: 0
- Lymphocyte count decrease, Grade 4 [1, 14]: 0
- Lymphocyte count decrease, Grade 5 [1, 14]: 0
- Nausea, Grade 1 [1, 14]: 4
- Neutrophil count decreased, Grade 1 [1, 14]: 2
- Neutrophil count decreased, Grade 2 [1, 14]: 0
- Neutrophil count decreased, Grade 3 [1, 14]: 0
- Neutrophil count decreased, Grade 4 [1, 14]: 0
- Neutrophil count decreased, Grade 5 [1, 14]: 0
- Platelet count decrease, Grade 1 [1, 14]: 1
- Platelet count decrease, Grade 2 [1, 14]: 0
- Platelet count decrease, Grade 3 [1, 14]: 0
- Platelet count decrease, Grade 4 [1, 14]: 0
- Platelet count decrease, Grade 5 [1, 14]: 0
- Vomiting, Grade 1 [1, 14]: 1
- White blood cell decrease, Grade 1 [1, 14]: 3
- White blood cell decrease, Grade 2 [1, 14]: 1
- White blood cell decrease, Grade 3 [1, 14]: 0
- White blood cell decrease, Grade 4 [1, 14]: 0
- White blood cell decrease, Grade 5 [1, 14]: 0
- tolerability of the oral formulation ([1]; dose level 4 (8 mg/kg), all three subjects): oral aversion to the formulation
- Total toxicities, Grade 2 [1, 15]: 6
- Total toxicities, Grade 3 [1, 15]: 0
- Total toxicities, Grade 4 [1, 15]: 0
- Total toxicities, Grade 5 [1, 15]: 0
- mean concentration within the brain ([2]; at 15 min): 162 µM
- mean concentration within the brain ([2]; at 6 h): 6 µM
- % of p-STAT3+ PBMC [3, 16]: 39.9%
- % of p-STAT3+ PBMC ([3]; 1 mg/kg, C1D1 4 h): 33.4%
- % of p-STAT3+ PBMC ([3]; 1 mg/kg, C1D2 0 h): 31.8%
- % of p-STAT3+ PBMC ([3]; 1 mg/kg, C1D8 0 h): 19.3%
- % of p-STAT3+ PBMC ([3]; 1 mg/kg, C1D8 4 h): 15.7%
- % of p-STAT3+ PBMC [3, 17]: 38.1%
- % of p-STAT3+ PBMC ([3]; 2 mg/kg, C1D1 4 h): 33.8%
- % of p-STAT3+ PBMC ([3]; 2 mg/kg, C1D2 0 h): 31.5%
- % of p-STAT3+ PBMC ([3]; 2 mg/kg, C1D8 0 h): 27.6%
- % of p-STAT3+ PBMC ([3]; 2 mg/kg, C1D8 4 h): 34.8%
- % of p-STAT3+ PBMC [3, 18]: 35.0% and 27.8% and 35.9%
- % of p-STAT3+ PBMC ([3]; 4 mg/kg, C1D1 4 h): 28.2% and 30.9% and 36.0%
- % of p-STAT3+ PBMC ([3]; 4 mg/kg, C1D2 0 h): 26.9% and 29.7% and 45.8%
- % of p-STAT3+ PBMC ([3]; 4 mg/kg, C1D8 0 h): 37.7% and 27.3%
- % of p-STAT3+ PBMC ([3]; 4 mg/kg, C1D8 4 h): 22.7% and 21.1% and 35.3%
- lowest dose with p-STAT3 suppression in peripheral blood (PBMCs) ([3]; oral BID, longitudinal administration): 1 mg/kg
- IC50 [4]: 2 to 5 µM
- 6-month PFS (PFS6) rate ([5]; 8 patients): 0%
- longest response duration ([5]; 8 patients): exceeded 3.25 months
- estimated 1-year OS rate ([5]; Kaplan-Meier, 8 patients): 100%
- median overall survival (OS) ([5]; from the time of the initial diagnosis, 95% CI: 22.5 months-NA months): 25 months
- Survival weeks ([5]; individual patient at 1 mg/kg): Alive
- Survival weeks ([5]; individual patient at 2 mg/kg): 65 weeks
- Survival weeks ([5]; individual patients at 4 mg/kg, 4 mg/kg): 108 weeks and 109 weeks and 194 weeks
- Survival weeks ([5]; individual patients at 8 mg/kg, 8 mg/kg): 115 weeks and 98 weeks and Alive
- increase in median survival time [6]: 55.5%
- % IFN-γ+ CD8 T cells [7, 16]: 8.3%
- % of FoxP3 Tregs [7, 16]: 6.9%
- Th1 to Th2 ratio ([7]; 1 mg/kg, C1D1 0 h (baseline)): 0.3
- Cytotoxic CD8 to Treg ratio ([7]; 1 mg/kg, C1D1 0 h (baseline)): 1.2
- % IFN-γ+ CD8 T cells ([7]; 1 mg/kg, C1D8 4 h): 45.3%
- % of FoxP3 Tregs ([7]; 1 mg/kg, C1D8 4 h): 3.9%
- Th1 to Th2 ratio ([7]; 1 mg/kg, C1D8 4 h): 1.0
- Cytotoxic CD8 to Treg ratio ([7]; 1 mg/kg, C1D8 4 h): 11.7
- % IFN-γ+ CD8 T cells [7, 17]: 8.8%
- % of FoxP3 Tregs [7, 17]: 8.8%
- % IFN-γ+ CD8 T cells ([7]; 2 mg/kg, C1D8 4 h): 7.0%
- % of FoxP3 Tregs ([7]; 2 mg/kg, C1D8 4 h): 7.6%
- Th1 to Th2 ratio ([7]; 2 mg/kg, C1D8 4 h): 0.5
- Cytotoxic CD8 to Treg ratio ([7]; 2 mg/kg, C1D8 4 h): 0.9
- % IFN-γ+ CD8 T cells [7, 18]: 4.6% and 0.9% and 4.0%
- % of FoxP3 Tregs [7, 18]: 5.3^§ % and 4.9% and 4.0%
- % of FoxP3 Tregs ([7]; 4 mg/kg, C1D8 4 h): 8.4% and 5.9%
- % IFN-γ+ CD8 T cells [7, 19]: 27.4% and 31.7%
- % of FoxP3 Tregs [7, 19]: 3.7% and 2.4% and 6.9%
- Cytotoxic CD8 to Treg ratio ([7]; 8 mg/kg, C1D1 0 h (baseline)): 7.4 and 4.6
- % IFN-γ+ CD8 T cells ([7]; 8 mg/kg, C1D8 4 h): 3.6% and 0.1%
- % of FoxP3 Tregs ([7]; 8 mg/kg, C1D8 4 h): 5.4% and 2.1% and 5.8%
- Th1 to Th2 ratio ([7]; 8 mg/kg, C1D8 4 h): 2.4 and 1.8
- FoxP3+ Tregs in PBMCs versus baseline ([7]; after 172 h of treatment): not significantly altered
- therapeutic effect in combination with radiation therapy ([8]; GL261 glioma model, lost in immune-incompetent animals): long-term survivors and enhanced median survival time relative to monotherapy
- therapeutic effect as monotherapy ([8]; preclinical murine studies, 60 mg/kg): failed to demonstrate any therapeutic effect
- concentration at which immune modulatory effects start [9]: around 0.1 μM
- concentration within orthotopic brain tumors [10]: 2.3 µM
- oral bioavailability ([11]; methylcellulose-based oral nanoparticle formulation): approximately 30%
- mean peak plasma concentration ([11]; preclinical dose of 40 mg/kg): 4.31 µM
- dose dependence of Cmax [12]: dose dependent increase in the Cmax
- animals surviving long term [13]: 80%
